We go through 16 compounds from ChEMBL document CHEMBL4680068, “Towards a RIOK2 chemical probe: cellular potency improvement of a selective 2-(acylamino)pyridine series” (RSC Med Chem, 2021).

Test [1] concerns the target T1, Mitogen-activated protein kinase 10 (Homo sapiens, UniProt P53779). Kind of test: Inhibition of full length recombinant human MAPK10 using peptide substrate incubated for 40 mins in presence of [gamma33P]ATP by radiometric scintillation analysis. Summed up:
(§1)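 Eurofins radiometric enzymatic kinase assay run at the Km of ATP for each kinase. Activity was read as incorporation of radiolabelled ATP into a peptide substrate, in a homogeneous format.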

Test [2] addresses Serine/threonine-protein kinase RIO2 (Homo sapiens, UniProt Q9BVS4). Kind of test: Displacement of tracer K5 from N-terminal nanoluciferase-tagged RIOK2 (unknown origin) expressed in HEK293 cells measured after 2 hrs by NanoBRET assay. Format: cell-based. Background: Bioluminescence resonance energy transfer reports proximity on the nanometre scale.
Test [3] has as its target T2, SNF-related serine/threonine-protein kinase (Homo sapiens, UniProt Q9NRH2).
T2 sequence (Q9NRH2 whole entry): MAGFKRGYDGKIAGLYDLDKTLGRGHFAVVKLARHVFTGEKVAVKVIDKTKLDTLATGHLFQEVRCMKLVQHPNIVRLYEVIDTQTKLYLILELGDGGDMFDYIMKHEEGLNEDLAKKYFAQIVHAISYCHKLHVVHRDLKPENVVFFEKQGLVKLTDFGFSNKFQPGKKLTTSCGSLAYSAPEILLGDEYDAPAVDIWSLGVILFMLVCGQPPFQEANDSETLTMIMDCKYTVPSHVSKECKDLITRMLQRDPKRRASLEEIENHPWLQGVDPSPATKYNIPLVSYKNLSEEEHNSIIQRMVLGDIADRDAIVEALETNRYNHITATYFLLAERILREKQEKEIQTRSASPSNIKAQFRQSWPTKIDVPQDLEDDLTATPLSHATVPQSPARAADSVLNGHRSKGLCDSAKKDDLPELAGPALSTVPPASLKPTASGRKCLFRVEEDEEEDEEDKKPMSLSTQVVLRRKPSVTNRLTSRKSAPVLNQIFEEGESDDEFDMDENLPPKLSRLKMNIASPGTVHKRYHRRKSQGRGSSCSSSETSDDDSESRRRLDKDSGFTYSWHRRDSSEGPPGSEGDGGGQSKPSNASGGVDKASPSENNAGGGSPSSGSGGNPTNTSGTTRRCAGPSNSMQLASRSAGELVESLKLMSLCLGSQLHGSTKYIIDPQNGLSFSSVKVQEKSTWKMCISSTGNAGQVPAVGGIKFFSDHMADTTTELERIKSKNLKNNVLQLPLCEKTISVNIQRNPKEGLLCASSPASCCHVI
Briefly: Inhibition of recombinant human SNRK E97G/P116A mutant (1 to 505 residues) using KKLRRTLSFAEPG peptide as substrate incubated for 40 mins in presence of [gamma33P]ATP by radiometric scintillation analysis. The method, boiled down:
as §1

Test [4] concerns the target T3, Mitogen-activated protein kinase 8 (Homo sapiens, UniProt P45983). Briefly: Inhibition of full length recombinant human MAPK8 using ATF2 as substrate incubated for 40 mins in presence of [gamma33P]ATP by radiometric scintillation analysis. The method, boiled down: as §1
Test [5] addresses T4, Homeodomain-interacting protein kinase 1 (Homo sapiens, UniProt Q86Z02). Briefly: Inhibition of human HIPK1 (158 to 555 residues) using myelin ba as substrate incubated for 40 mins in presence of [gamma33P]ATP by radiometric scintillation analysis. The method, boiled down:
as §1

The target of test [6] is T5, Glycogen synthase kinase-3 alpha (Homo sapiens, UniProt P49840). Briefly: Inhibition of recombinant human GSK3alpha S449A mutant (2 to end residues) using YRRAAVPPSPSLSR peptide as substrate incubated for 40 mins in presence of [gamma33P]ATP by radiometric scintillation analysis. Summed up: (§2)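 Orthogonal homogeneous enzymatic kinase assay, run by a contract provider. GSK3α activity was read as incorporation of radiolabelled ATP into a peptide substrate. ATP was at its Km.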
T5 sequence (P49840 whole entry): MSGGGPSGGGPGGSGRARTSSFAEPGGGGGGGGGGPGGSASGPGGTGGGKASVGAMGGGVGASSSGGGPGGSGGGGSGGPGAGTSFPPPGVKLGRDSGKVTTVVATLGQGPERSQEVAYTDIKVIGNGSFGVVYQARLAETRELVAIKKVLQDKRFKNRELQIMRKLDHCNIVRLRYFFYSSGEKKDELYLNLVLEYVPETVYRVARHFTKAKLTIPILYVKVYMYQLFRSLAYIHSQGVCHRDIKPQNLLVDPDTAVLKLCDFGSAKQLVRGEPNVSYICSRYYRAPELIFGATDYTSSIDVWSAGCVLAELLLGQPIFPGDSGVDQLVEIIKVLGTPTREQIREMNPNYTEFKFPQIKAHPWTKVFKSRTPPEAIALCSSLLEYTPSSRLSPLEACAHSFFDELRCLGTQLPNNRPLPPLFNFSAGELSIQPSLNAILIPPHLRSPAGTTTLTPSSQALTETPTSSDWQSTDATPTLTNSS

Test [7] has as its target T5, Glycogen synthase kinase-3 alpha. Kind of test: Binding affinity to recombinant human GSK3alpha S449A mutant (2 to end residues) using YRRAAVPPSPSLSR peptide as substrate incubated for 40 mins in presence of [gamma33P]ATP by radiometric scintillation analysis. Summed up:
as §2

Test [8] addresses T4, Homeodomain-interacting protein kinase 1. Briefly: Binding affinity to human HIPK1 (158 to 555 residues) using myelin ba as substrate incubated for 40 mins in presence of [gamma33P]ATP by radiometric scintillation analysis. The method, boiled down: as §1
Test [9] concerns the target T3, Mitogen-activated protein kinase 8. Briefly: Binding affinity to full length recombinant human MAPK8 using ATF2 as substrate incubated for 40 mins in presence of [gamma33P]ATP by radiometric scintillation analysis. The method, boiled down: as §1
Test [10] addresses T1, Mitogen-activated protein kinase 10. Kind of test: Binding affinity to full length recombinant human MAPK10 using peptide substrate incubated for 40 mins in presence of [gamma33P]ATP by radiometric scintillation analysis. The method, boiled down: as §1
Test [11] addresses T2, SNF-related serine/threonine-protein kinase. Kind of test: Binding affinity to recombinant human SNRK E97G/P116A mutant (1 to 505 residues) using KKLRRTLSFAEPG peptide as substrate incubated for 40 mins in presence of [gamma33P]ATP by radiometric scintillation analysis. The method, boiled down: as §1

T1 sequence (P53779 whole entry): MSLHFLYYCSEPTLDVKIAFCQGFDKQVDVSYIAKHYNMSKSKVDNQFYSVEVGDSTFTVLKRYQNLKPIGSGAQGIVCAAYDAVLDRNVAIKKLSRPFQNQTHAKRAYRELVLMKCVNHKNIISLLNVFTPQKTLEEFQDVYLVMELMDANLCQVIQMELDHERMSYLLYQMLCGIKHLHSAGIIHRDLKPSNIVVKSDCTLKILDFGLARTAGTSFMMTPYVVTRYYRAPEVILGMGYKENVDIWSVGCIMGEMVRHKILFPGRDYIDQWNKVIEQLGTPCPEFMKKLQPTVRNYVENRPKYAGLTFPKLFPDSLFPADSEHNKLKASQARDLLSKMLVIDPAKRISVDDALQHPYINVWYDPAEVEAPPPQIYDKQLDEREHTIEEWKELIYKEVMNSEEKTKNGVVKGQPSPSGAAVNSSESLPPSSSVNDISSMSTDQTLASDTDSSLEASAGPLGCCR
T3 sequence (P45983 whole entry, the tested form may be a part): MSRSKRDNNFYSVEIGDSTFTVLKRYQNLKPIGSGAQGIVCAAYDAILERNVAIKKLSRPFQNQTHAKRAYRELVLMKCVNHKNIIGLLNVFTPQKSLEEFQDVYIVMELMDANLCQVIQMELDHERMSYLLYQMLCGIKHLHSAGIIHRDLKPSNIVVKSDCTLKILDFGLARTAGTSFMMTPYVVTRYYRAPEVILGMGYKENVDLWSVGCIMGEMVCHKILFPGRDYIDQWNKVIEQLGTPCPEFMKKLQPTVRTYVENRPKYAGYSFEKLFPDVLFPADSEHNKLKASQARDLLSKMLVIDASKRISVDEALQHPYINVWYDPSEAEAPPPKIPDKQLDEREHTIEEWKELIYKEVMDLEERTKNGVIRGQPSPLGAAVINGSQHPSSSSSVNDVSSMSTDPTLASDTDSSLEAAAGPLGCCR
T4 sequence (Q86Z02 whole entry, the tested form may be a part): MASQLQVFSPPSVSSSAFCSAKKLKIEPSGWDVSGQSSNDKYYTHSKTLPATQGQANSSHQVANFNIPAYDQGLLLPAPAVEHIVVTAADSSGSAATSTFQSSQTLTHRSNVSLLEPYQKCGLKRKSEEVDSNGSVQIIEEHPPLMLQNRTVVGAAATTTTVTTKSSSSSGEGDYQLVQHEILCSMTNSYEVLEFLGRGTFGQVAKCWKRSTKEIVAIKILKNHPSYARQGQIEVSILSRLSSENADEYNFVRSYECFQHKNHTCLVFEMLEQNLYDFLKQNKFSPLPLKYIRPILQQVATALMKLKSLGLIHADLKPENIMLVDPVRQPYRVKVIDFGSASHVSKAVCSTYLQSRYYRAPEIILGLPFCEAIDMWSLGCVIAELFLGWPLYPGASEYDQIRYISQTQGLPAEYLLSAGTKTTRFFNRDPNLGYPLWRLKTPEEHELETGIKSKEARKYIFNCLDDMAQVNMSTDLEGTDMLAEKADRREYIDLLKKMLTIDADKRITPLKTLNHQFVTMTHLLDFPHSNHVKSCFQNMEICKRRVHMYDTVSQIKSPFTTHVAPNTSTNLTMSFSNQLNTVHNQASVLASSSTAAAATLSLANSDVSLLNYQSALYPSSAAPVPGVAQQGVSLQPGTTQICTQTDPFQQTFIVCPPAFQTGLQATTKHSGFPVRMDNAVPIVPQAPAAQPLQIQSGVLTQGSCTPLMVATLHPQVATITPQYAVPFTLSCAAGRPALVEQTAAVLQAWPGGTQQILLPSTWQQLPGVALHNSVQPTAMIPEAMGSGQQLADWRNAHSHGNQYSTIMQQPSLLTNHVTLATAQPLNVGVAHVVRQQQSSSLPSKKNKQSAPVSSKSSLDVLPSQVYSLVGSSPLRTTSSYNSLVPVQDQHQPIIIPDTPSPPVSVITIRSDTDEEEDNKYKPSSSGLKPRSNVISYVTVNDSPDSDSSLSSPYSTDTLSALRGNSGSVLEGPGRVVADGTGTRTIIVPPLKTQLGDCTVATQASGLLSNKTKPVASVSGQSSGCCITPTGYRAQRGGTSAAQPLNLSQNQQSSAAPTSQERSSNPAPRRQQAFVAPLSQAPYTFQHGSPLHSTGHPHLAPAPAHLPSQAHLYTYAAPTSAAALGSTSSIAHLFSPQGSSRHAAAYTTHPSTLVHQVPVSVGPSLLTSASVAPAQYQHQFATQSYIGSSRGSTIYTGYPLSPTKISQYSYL
Sequence of Serine/threonine-protein kinase RIO2 (Q9BVS4 whole entry): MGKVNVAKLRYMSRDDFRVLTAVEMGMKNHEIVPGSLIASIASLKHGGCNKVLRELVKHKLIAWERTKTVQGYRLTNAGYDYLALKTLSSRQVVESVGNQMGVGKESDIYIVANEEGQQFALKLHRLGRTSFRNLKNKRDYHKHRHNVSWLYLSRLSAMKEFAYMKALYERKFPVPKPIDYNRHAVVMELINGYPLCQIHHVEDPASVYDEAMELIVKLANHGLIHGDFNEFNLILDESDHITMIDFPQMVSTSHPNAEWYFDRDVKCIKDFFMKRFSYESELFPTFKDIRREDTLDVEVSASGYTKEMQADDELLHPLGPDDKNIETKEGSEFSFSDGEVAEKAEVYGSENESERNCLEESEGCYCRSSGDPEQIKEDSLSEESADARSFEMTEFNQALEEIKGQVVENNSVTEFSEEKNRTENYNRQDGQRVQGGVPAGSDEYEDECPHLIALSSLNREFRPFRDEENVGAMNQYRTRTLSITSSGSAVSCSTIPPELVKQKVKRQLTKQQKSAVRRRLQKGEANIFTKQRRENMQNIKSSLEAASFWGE

Take `COc1ccnc(NC(=O)Cc2ccc3ccccc3c2)c1`: the IC50 was 1.3 µM in test [1]; 5.2 µM in test [2]; above 10 µM in test [3]; above 10 µM in [4]; above 10 µM in test [5]; 4.8 µM in test [6].

With `O=C(Cc1ccc2ccccc2c1)Nc1cc(Cl)ccn1`, the IC50 in test [1] was 0.52 µM; in [2], 5 µM; in [3], above 10 µM; in test [4] it was above 10 µM; in test [5], above 10 µM; in test [6] it was 0.86 µM.

With `Cc1ccnc(NC(=O)Cc2ccc3ccccc3c2)c1`, the half-inhibitory concentration (IC50) in test [1] was 4.7 µM; in test [3], above 10 µM; in [4], above 10 µM; in test [5], above 10 µM; in [6], 5.2 µM. For the same compound, the Kd stood at 0.87 µM in [7]; 1.1 µM in test [8]; 0.22 µM in test [9]; 0.34 µM in test [10]; 0.89 µM in [11].

In the case of `O=C(Cc1ccc2ccccc2c1)Nc1cc(Br)ccn1`, the IC50 in test [2] was 13.4 µM.

Turning to `CCc1ccnc(NC(=O)Cc2ccc3ccccc3c2)c1`, in test [2], the IC50 was found to be 14.5 µM.

For `COc1ccc2cc([C@@H](C)C(=O)Nc3cc(C)ccn3)ccc2c1`, the concentration for half-maximal inhibition (IC50) in test [2] worked out at 7.6 µM.

In the case of `COc1ccc2cc([C@H](C)C(=O)Nc3cc(C)ccn3)ccc2c1`, the IC50 was 5.1 µM in test [1]; 6.6 µM in [2]; above 10 µM in [3]; above 10 µM in [4]; above 10 µM in test [5]; 4.5 µM in [6].

Compound `Cc1ccnc(NC(=O)COc2ccc3ccccc3c2)c1` yielded an IC50 in [2] above 30 µM.

`Cc1ccnc(NC(=O)CCc2ccc3ccccc3c2)c1`: the IC50 in [2] is above 30 µM.

For the compound `COc1ccnc(NC(=O)[C@@H](C)c2ccc3cc(OC)ccc3c2)c1`, in [2], the IC50 was 5.3 µM.

Consider `O=C(Cc1ccc2ccccc2c1)Nc1cc(C(F)(F)F)ccn1`, for which the IC50 in test [2] turned out to be 7.5 µM.

Take `COc1ccnc(NC(=O)Cc2ccc(C)c(C)c2)c1`: the half-maximal inhibitory concentration (IC50) in test [2] amounted to 28 µM.

In turn, `COc1ccnc(NC(=O)Cc2ccc(-c3ccccc3)cc2)c1` showed a half-inhibitory concentration (IC50) in [2] of 7.6 µM.

For `COc1ccc2cc(C(C)C(=O)Nc3cc(C)ccn3)ccc2c1` (racemic), the concentration for half-maximal inhibition (IC50) is 0.78 µM in [1]; 5.2 µM in [2]; above 10 µM in test [3]; above 10 µM in test [4]; above 10 µM in test [5]; 1.9 µM in [6].

`Cc1ccnc(NC(=O)Cc2ccc3c(c2)OCO3)c1` returned an IC50 in test [2] above 30 µM.

In turn, `Cc1ccnc(NC(=O)Cc2ccc3c(c2)OCCO3)c1` registered a half-maximal inhibitory concentration (IC50) in test [2] above 30 µM.

What is called IC50 is the concentration at which inhibition is half-maximal. One may read the Kd as the equilibrium constant for the complex coming apart.
